Assay [1] can be described thus: Growth inhibition of human H460 cells after 72 hrs by trypan blue assay. Format: functional. The conditions noted are these: NCI-H460, 72 h. The procedure, abridged: (§1)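 Medium: HeLa in F-12 [HAM]; H460 and MSTO-211H in RPMI 1640 plus Hepes, pyruvate and glucose. All media contained 10% heat-inactivated FCS and antibiotics; 37°C, 5% CO2. 3–4 × 10^4 cells/well grew 24 h, then test agents were added at various concentrations for 72 h. Viability by trypan blue; GI50 = concentration giving 50% reduction in cell number vs control.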

Assay [2] is described as follows: Growth inhibition of human MSTO-211H cells after 72 hrs by trypan blue assay. It is filed as functional. Summed up: as §1
The nature of assay [3]: Growth inhibition of human HeLa cells after 72 hrs by trypan blue assay. It is filed as functional. Summed up: as §1
Assay [4] in a line: Binding affinity to DNA (unknown origin) assessed as induction of negative LD signal at 260 nm at 1.2 x 10^-5 M by linear flow dichroism method. The conditions noted are these: in the assay text read “380 to 520 nm” for “260 nm”. The procedure, abridged:
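Linear flow dichroism: aqueous DNA solutions at 1.9 × 10^-3 M in ETN buffer (10 mM TRIS, 1 mM EDTA, pH 7.0, 0.01 M NaCl); spectra recorded at 25°C at [drug]/[DNA] ratios of 0 and 0.08.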

The target of assay [5] is T1, DNA topoisomerase 1 (Homo sapiens) (UniProt P11387).
T1 sequence (whole entry): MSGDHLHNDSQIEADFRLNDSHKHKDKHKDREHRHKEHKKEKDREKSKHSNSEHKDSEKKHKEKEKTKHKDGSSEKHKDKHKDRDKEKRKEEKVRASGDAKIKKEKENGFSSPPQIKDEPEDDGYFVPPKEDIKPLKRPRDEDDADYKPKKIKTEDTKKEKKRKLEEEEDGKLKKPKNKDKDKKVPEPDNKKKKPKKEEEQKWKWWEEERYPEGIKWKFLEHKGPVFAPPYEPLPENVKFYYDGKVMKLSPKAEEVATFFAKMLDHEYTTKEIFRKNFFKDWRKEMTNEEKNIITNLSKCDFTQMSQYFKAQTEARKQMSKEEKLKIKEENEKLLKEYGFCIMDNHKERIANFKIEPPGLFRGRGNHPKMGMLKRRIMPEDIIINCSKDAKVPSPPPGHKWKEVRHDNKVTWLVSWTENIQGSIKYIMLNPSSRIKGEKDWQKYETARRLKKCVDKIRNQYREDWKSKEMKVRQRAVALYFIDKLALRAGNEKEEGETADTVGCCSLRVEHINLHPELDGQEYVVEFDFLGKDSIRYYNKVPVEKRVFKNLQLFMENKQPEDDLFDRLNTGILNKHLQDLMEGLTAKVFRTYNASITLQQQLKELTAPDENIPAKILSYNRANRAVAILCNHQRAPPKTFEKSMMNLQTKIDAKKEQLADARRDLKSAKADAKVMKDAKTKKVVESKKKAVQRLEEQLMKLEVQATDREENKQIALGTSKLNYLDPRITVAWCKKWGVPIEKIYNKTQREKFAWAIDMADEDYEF
Briefly: Poison activity at human recombinant topoisomerase 1 assessed as enzyme-supercoiled pBR322 DNA cleavable complex at 500 uM after 60 mins by agarose gel electrophoresis.

Assay [6] concerns the target T1, DNA topoisomerase 1 (Homo sapiens). Briefly: Inhibition of human recombinant topoisomerase 1 catalytic activity assessed as decrease in relaxation of supercoiled pBR322 DNA at 100 uM after 60 mins by agarose gel electrophoresis. Summed up: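 Supercoiled pBR322 plasmid (0.25 µg) with 2U human recombinant topoisomerase I plus test compound, 60 min at 37 °C. Stopped with SDS stop buffer and proteinase K (50 µg/mL), a further 30 min at 37 °C. Run on 1% agarose; post-stained with ethidium bromide 1 µg/mL in TAE and imaged under UV.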

Assay [7] shares this target. Briefly: Poison activity at human recombinant topoisomerase 1 assessed as enzyme-supercoiled pBR322 DNA cleavable complex at 25 to 100 uM after 60 mins by agarose gel electrophoresis.

The record followed here is ChEMBL document CHEMBL3872228, “A new scaffold of topoisomerase I inhibitors: Design, synthesis and biological evaluation” (2016).

Broadly, the GI50 is the concentration at which growth is held to half of that of the control. A higher GI50 goes with lower sensitivity of the cells.

Active and inactive are the calls of the source. No cut-off for these calls is given here. Some results are limits rather than exact numbers.

`C=CC[C@@]12CCN[C@@H]1n1c3nc4ccc(O)cc4cc3c(=O)c3cc(O)cc2c31`: the GI50 was found to be 4.8 µM in assay [1], 7 µM in assay [2] and 15.3 µM in assay [3].
The corresponding values for `C=CC[C@@]12CCN[C@@H]1n1c3nc4ccccc4cc3c(=O)c3cc(OC)cc2c31` are 32.2 µM, 14.4 µM and 30.7 µM.
The corresponding values for `CN(C)Cc1c(O)ccc2nc3c(cc12)c(=O)c1cccc2c1n3[C@H]1N(C(=O)OC(C)(C)C)CC[C@@]21CCO` are 16.4 µM, 20 µM and 13 µM.
Regarding `C=CC[C@@]12CCN(C(=O)OC(C)(C)C)[C@@H]1n1c3nc4ccc(O)c(CN(C)C)c4cc3c(=O)c3cccc2c31`, the GI50 in assay [1] amounted to 17.8 µM; in assay [2], 22.8 µM; in assay [3], 35.2 µM.
As to `C=CC[C@@]12CCN[C@@H]1n1c3nc4ccc(OC)cc4cc3c(=O)c3cccc2c31`, the figures for the GI50 in assay [1], in assay [2] and in assay [3] were 8.9 µM, 7.8 µM and 14.8 µM, respectively. The result in assay [4] and in assay [5] was Active. Besides, the inhibition entry in assay [6] was “Active”.
For the molecule `C=CC[C@@]12CCN(C)[C@@H]1n1c3nc4ccc(OC)cc4cc3c(=O)c3cc(OC)cc2c31`, the GI50 in assay [1] was 50 µM; in assay [2] it was 34.2 µM; in assay [3], 18.3 µM.
For `C=CC[C@@]12CCN(C(=O)OC(C)(C)C)[C@@H]1n1c3nc4ccc(O)cc4cc3c(=O)c3cccc2c31` the same measures were 32.7 µM, 24.1 µM and 30.5 µM.
The corresponding values for `C=CC[C@@]12CCN[C@@H]1n1c3nc4ccc(O)c(CN(C)C)c4cc3c(=O)c3cccc2c31` are 26.2 µM, 29.1 µM and 29.3 µM.
Regarding `CC(C)(C)OC(=O)N1CC[C@@]2(CCO)c3cccc4c(=O)c5cc6cc(O)ccc6nc5n(c34)[C@@H]12`, the 50% growth inhibitory concentration (GI50) is 26.8 µM in assay [1], 13.7 µM in assay [2] and 13 µM in assay [3].
For `CC[C@@]1(O)C(=O)OCc2c1cc1n(c2=O)Cc2cc3ccccc3nc2-1` [CAMPTOTHECIN] the same measures were 0.002 µM, 0.0021 µM and 0.0054 µM.
For `C=CC[C@@]12CCN[C@@H]1n1c3nc4ccccc4cc3c(=O)c3cccc2c31` the same measures were 14.4 µM, 13 µM and 16.5 µM.
For `COc1ccc2nc3c(cc2c1)c(=O)c1cccc2c1n3[C@H]1NCC[C@@]21CCO`, the values for the concentration for 50% growth inhibition (GI50) in assay [1], in assay [2] and in assay [3] were 0.85 µM, 1.9 µM and 1.4 µM, respectively. The outcome in assay [4] and in assay [7] was Active. Moreover, the inhibition result in assay [6] was “Active”.
Consider `C=CC[C@@]12CCN[C@@H]1n1c3nc4ccc(O)cc4cc3c(=O)c3cccc2c31`, for which the GI50 was more than 50 µM in assay [1], 18.7 µM in assay [2] and 19 µM in assay [3].
For `C=CC[C@@]12CCN[C@@H]1n1c3nc4ccc(OC)cc4cc3c(=O)c3cc(OC)cc2c31` the same measures were 18.6 µM, 13.5 µM and 16.6 µM.
